Calls of active or inactive are those of the source. No cut-off for these calls is given here.
Assays:
U-937 [1] = experiment: Induction of apoptosis in human U937 cells assessed as early apoptotic cells at 1 x GI50 concentration incubated for 24 hrs by annexin V-FITC and propidium iodide staining based flow cytometry (Rvb =1.81 %); assay type: functional
U-937 [2] = experiment: Induction of apoptosis in human U937 cells assessed as viable cells at 1 x GI50 concentration incubated for 48 hrs by annexin V-FITC staining based flow cytometry (reference value: 86.25 %); assay type: functional
[3] = target: Receptor-type tyrosine-protein kinase FLT3 (Homo sapiens) (UniProt P36888); experiment: Inhibition of FLT3-mediated signalling pathway in human MV4-11 cells assessed as increase in cleaved PARP expression upto 20 x GI50 concentration incubated for 6 hrs by western blot analysis; assay type: cell-based
Summary of the method: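 Cells lysed in phosphate lysis buffer with protease inhibitors and protein quantified. Western blots probed phospho and total STAT5, AKT, ERK, S6RP and eIF4E, plus full-length and cleaved PARP and caspase-3, with β-actin as loading control. At least two independent experiments.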

[4] = Inhibition of FLT3 ITD-NPOS mutant (unknown origin) incubated for 120 mins by ADP-glo based luminescence assay; design: species or system Homo sapiens
MV4-11 [5] = experiment: Induction of apoptosis in human MV4-11 cells assessed as necrotic cells at 10 x GI50 concentration incubated for 48 hrs by annexin V-FITC and propidium iodide staining based flow cytometry (reference value: 0.45 %); assay type: functional
U-937 [6] = experiment: Induction of apoptosis in human U937 cells assessed as viable cells at 1 x GI50 concentration incubated for 24 hrs by annexin V-FITC and propidium iodide staining based flow cytometry (reference value: 86.80 %); assay type: functional
MV4-11 [7] = experiment: Induction of apoptosis in human MV4-11 cells assessed as viable cells at 5 x GI50 concentration incubated for 48 hrs by annexin V-FITC and propidium iodide staining based flow cytometry (reference value: 91.87 %); assay type: functional
MV4-11 [8] = experiment: Induction of apoptosis in human MV4-11 cells assessed as necrotic cells at 20 x GI50 concentration incubated for 24 hrs by annexin V-FITC and propidium iodide staining based flow cytometry (reference value: 0.75 %); assay type: functional
Jurkat = experiment: Antiproliferative activity against human Jurkat cells harboring FLT3 knockout gene assessed as reduction in cell viability after 72 hrs by resazurin assay; assay type: functional
Summary of the method: (§1)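 Cells seeded and pre-incubated 24 h at 37 °C, 5% CO2, then given a five-fold dilution series of compound (from 10 mM DMSO stock) in medium, in triplicate. Resazurin added after 72 h exposure, 4 h in dark at 37 °C. Fluorescence read at 570/585 nm, normalised to DMSO vehicle. GI50 by non-linear regression; mean ± SD of at least two replicates.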

MV4-11 [9] = experiment: Induction of apoptosis in human MV4-11 cells assessed as viable cells at 1 x GI50 concentration incubated for 48 hrs by annexin V-FITC and propidium iodide staining based flow cytometry (reference value: 91.87 %); assay type: functional
MV4-11 [10] = experiment: Induction of apoptosis in human MV4-11 cells assessed as viable cells at 20 x GI50 concentration incubated for 48 hrs by annexin V-FITC and propidium iodide staining based flow cytometry (reference value: 91.87 %); assay type: functional
U-937 [11] = experiment: Antiproliferative activity against human U-937 cells harboring wild type/low FLT3 assessed as reduction in cell viability after 72 hrs by resazurin assay; assay type: functional; summary of the method: as §1
MV4-11 [12] = experiment: Induction of apoptosis in human MV4-11 cells assessed as viable cells at 10 x GI50 concentration incubated for 24 hrs by annexin V-FITC and propidium iodide staining based flow cytometry (reference value: 84.68 %); assay type: functional
MV4-11 [13] = experiment: Induction of apoptosis in human MV4-11 cells assessed as viable cells at 10 x GI50 concentration incubated for 48 hrs by annexin V-FITC and propidium iodide staining based flow cytometry (reference value: 91.87 %); assay type: functional
U-937 [14] = experiment: Induction of apoptosis in human U937 cells assessed as viable cells at 10 x GI50 concentration incubated for 24 hrs by annexin V-FITC and propidium iodide staining based flow cytometry (reference value: 86.80 %); assay type: functional
MV4-11 [15] = experiment: Induction of apoptosis in human MV4-11 cells assessed as late apoptotic cells at 20 x GI50 concentration incubated for 48 hrs by annexin V-FITC and propidium iodide staining based flow cytometry (reference value: […] %); assay type: functional
U-937 [16] = experiment: Induction of apoptosis in human U937 cells assessed as necrotic cells at 10 x GI50 concentration incubated for 48 hrs by annexin V-FITC staining based flow cytometry (reference value: 1.16 %); assay type: functional
MV4-11 [17] = experiment: Induction of apoptosis in human MV4-11 cells assessed as early apoptotic cells at 1 x GI50 concentration incubated for 24 hrs by annexin V-FITC and propidium iodide staining based flow cytometry (reference value: 2.12 %); assay type: functional
MV4-11 [18] = experiment: Induction of apoptosis in human MV4-11 cells assessed as late apoptotic cells at 1 x GI50 concentration incubated for 24 hrs by annexin V-FITC and propidium iodide staining based flow cytometry (reference value: 12.45 %); assay type: functional
U-937 [19] = experiment: Induction of apoptosis in human U937 cells assessed as necrotic cells at 1 x GI50 concentration incubated for 48 hrs by annexin V-FITC staining based flow cytometry (reference value: 1.16 %); assay type: functional
MV4-11 [20] = experiment: Induction of apoptosis in human MV4-11 cells assessed as late apoptotic cells at 1 x GI50 concentration incubated for 48 hrs by annexin V-FITC and propidium iodide staining based flow cytometry (reference value: 6.59 %); assay type: functional
MV4-11 [21] = experiment: Induction of apoptosis in human MV4-11 cells assessed as viable cells at 20 x GI50 concentration incubated for 24 hrs by annexin V-FITC and propidium iodide staining based flow cytometry (reference value: 84.68 %); assay type: functional
U-937 [22] = experiment: Induction of apoptosis in human U937 cells assessed as late apoptotic cells at 10 x GI50 concentration incubated for 24 hrs by annexin V-FITC and propidium iodide staining based flow cytometry (reference value: 10.30 %); assay type: functional
MV4-11 [23] = experiment: Induction of apoptosis in human MV4-11 cells assessed as early apoptotic cells at 20 x GI50 concentration incubated for 48 hrs by annexin V-FITC and propidium iodide staining based flow cytometry (reference value: 1.08 %); assay type: functional
[24] = target: Cyclin-dependent kinase 2/cyclin E1 (Homo sapiens, UniProt P24941); experiment: Inhibition of CDK2/cyclin E (unknown origin) using histone 1 protein substrate incubated for 120 mins measured after 40 mins incubation under dark by ADP-glo based luminescence assay; assay type: protein-complex assay
Summary of the method: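 In-house ADP-Glo assay with 2 mM DMSO stocks. Kinases were CDK1/cyclin B at 1 nM, CDK2/cyclin E1 at 10 nM and CDK7/cyclin H/MAT1 at 40 nM. Substrate was histone 1 for CDK1 and CDK2, and a RNA pol II CTD peptide for CDK7. Compound at 8–10 concentrations, 1:3 serial, final DMSO 0.5%. Reactions ran 60–120 min at room temperature, then ADP-Glo reagent 40 min in the dark, then detection reagent 40 min, read by luminescence. Ki was derived from IC50 by Cheng-Prusoff.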

MV4-11 [25] = experiment: Induction of apoptosis in human MV4-11 cells assessed as late apoptotic cells at 5 x GI50 concentration incubated for 48 hrs by annexin V-FITC and propidium iodide staining based flow cytometry (reference value: 6.59 %); assay type: functional

Sequence of Receptor-type tyrosine-protein kinase FLT3 (Homo sapiens) (P36888 whole entry): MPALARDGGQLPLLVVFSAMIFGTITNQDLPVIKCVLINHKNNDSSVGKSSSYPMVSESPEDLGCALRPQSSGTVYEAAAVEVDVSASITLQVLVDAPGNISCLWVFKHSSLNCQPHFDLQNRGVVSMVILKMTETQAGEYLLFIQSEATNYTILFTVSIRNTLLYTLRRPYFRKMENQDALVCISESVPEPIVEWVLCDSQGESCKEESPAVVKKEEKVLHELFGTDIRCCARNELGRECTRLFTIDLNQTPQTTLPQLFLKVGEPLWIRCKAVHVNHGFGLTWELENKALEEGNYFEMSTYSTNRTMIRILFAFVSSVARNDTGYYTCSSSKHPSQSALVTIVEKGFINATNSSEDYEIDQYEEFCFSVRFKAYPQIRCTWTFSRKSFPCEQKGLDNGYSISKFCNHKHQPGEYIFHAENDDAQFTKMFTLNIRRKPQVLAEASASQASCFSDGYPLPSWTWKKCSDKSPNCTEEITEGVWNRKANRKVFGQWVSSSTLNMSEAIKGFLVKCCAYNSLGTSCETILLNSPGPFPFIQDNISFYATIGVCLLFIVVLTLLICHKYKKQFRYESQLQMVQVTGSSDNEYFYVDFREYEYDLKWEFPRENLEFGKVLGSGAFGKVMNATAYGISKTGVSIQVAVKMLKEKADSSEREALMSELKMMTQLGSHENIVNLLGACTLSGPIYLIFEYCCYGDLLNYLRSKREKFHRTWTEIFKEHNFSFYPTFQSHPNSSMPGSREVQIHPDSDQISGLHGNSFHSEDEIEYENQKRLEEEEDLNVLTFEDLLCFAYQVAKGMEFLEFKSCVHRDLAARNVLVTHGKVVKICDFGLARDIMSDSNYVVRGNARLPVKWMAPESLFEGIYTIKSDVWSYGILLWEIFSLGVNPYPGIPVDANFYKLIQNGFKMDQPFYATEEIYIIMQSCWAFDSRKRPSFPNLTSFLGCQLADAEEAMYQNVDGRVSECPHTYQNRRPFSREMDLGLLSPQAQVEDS

- Activity [3]: Active
- Ki [4]: 0.262 µM
- GI50 (Jurkat): > 10 µM
- GI50 (U-937 [11]): > 10 µM
- Ki [24]: > 5 µM
SMILES: CC(=O)N1CCN(c2ccc(Nc3nccc(-c4cn(C)c5ncccc45)n3)cc2)CC1
- Activity (U-937 [1]): 2.41%
- Activity (U-937 [2]): 87.16%
- Activity (MV4-11 [5]): 1.48%
- Activity (U-937 [6]): 88.19%
- Activity (MV4-11 [7]): 86.83%
- Activity (MV4-11 [8]): 20.95%
- Activity (MV4-11 [9]): 89.25%
- Activity (MV4-11 [10]): 64.18%
- Activity (MV4-11 [12]): 75%
- Activity (MV4-11 [13]): 72.29%
- Activity (U-937 [14]): 85.8%
- Activity (MV4-11 [15]): 1.56%
- Activity (U-937 [16]): 1.57%
- Activity (MV4-11 [17]): 2.16%
- Activity (MV4-11 [18]): 14.35%
- Activity (U-937 [19]): 1.4%
- Activity (MV4-11 [20]): 6.95%
- Activity (MV4-11 [21]): 73.52%
- Activity (U-937 [22]): 10.31%
- Activity (MV4-11 [23]): 2.17%
- Activity (MV4-11 [25]): 9.25%

— ChEMBL document CHEMBL4813946, “Discovery of novel 4-azaaryl-N-phenylpyrimidin-2-amine derivatives as potent and selective FLT3 inhibitors for acute myeloid leukaemia with FLT3 mutations” (Eur J Med Chem, 2021)
